Drawing on ChEMBL document CHEMBL3407360, “Proteasome inhibitors with pyrazole scaffolds from structure-based virtual screening” (J Med Chem, 2015), this text covers inhibition and IC50 for 1 compound.

Assay [1] deals with T1, Proteasome Macropain subunit MB1 (Homo sapiens) (UniProt P28074).
T1 sequence (whole entry): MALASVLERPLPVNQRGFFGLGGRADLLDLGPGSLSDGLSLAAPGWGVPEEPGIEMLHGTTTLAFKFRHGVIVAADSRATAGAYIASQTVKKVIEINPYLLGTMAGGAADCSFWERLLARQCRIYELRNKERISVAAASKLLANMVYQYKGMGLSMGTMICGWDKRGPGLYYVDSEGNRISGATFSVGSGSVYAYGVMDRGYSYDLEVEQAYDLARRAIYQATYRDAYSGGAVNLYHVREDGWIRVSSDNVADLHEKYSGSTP
As to the kind of experiment: Inhibition of human 20S proteasome beta5 chymotrypsin-like activity using Ac-WLA-AMC as substrate preincubated for 30 mins before substrate addition measured over 90 mins by fluorescence assay.

For assay [2], the species on record is Homo sapiens. As to the kind of experiment: Inhibition of human 20S proteasome beta2i trypsin-like activity using Boc-LRR-AMC as substrate preincubated for 30 mins before substrate addition measured over 90 mins by fluorescence assay. Put shortly: (§1)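 Purified human 20S proteasome (CP or IP, 0.5 µg/mL) was preincubated with compound for 30 min at room temperature in 20 mM Tris-HCl, 0.5 mM EDTA, 0.035% SDS. Substrates were Ac-nLPnLD-AMC 100 µM for β1, Ac-PAL-AMC 100 µM for β1i, and Boc-LRR-AMC 200 µM for β2/β2i. AMC release was followed 90 min at room temperature, ex 360/em 460 nm.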

For assay [3], the target named is Proteasome Macropain subunit (Homo sapiens) (UniProt P49721). As to the kind of experiment: Inhibition of human 20S proteasome beta2 trypsin-like activity using Boc-LRR-AMC as substrate preincubated for 30 mins before substrate addition measured over 90 mins by fluorescence assay. Put shortly: as §1
Assay [4] addresses T2, Proteasome component C5 (Homo sapiens) (UniProt P20618).
T2 sequence (whole entry): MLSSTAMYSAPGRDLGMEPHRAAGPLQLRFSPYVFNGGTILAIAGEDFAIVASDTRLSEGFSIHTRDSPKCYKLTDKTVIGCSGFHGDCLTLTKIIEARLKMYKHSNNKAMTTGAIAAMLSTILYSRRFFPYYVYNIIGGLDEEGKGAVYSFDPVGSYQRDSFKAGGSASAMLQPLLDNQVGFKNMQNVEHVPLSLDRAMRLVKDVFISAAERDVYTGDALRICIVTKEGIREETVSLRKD
Description: Inhibition of human 20S proteasome beta1 caspase-like activity using Ac-nLPnLD-AMC as substrate preincubated for 30 mins before substrate addition measured over 90 mins by fluorescence assay. Put shortly: as §1

The species entered for assay [5] is Homo sapiens. As to the kind of experiment: Inhibition of human 20S proteasome beta1i chymotrypsin-like activity using Ac-PAL-AMC as substrate preincubated for 30 mins before substrate addition measured over 90 mins by fluorescence assay. Put shortly:
as §1

Assay [6] relates to RPMI-8226. Description: Inhibition of 20S proteasome caspase-like in human RPMI8226 cell extracts using Z-LLE-AMC as substrate preincubated at 1 to 10 uM for 30 mins before substrate addition by fluorescence assay. In kind it is cell-free. Put shortly: (§2)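 Cytosolic extracts of RPMI 8226 cells served as the proteasome source in place of purified enzyme. Extracts were preincubated with compound, and hydrolysis of Suc-LLVY-AMC (CT-L), Z-LLE-AMC (C-L) or Boc-LRR-AMC (T-L) was read by AMC fluorescence at ex 360/em 460 nm.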

For assay [7], the species on record is Homo sapiens. As to the kind of experiment: Inhibition of human 20S proteasome beta5i chymotrypsin-like activity using Ac-ANW-AMC as substrate preincubated for 30 mins before substrate addition measured over 90 mins by fluorescence assay.
For assay [8], the system named is RPMI-8226. Description: Inhibition of 20S proteasome chymotrypsin-like in human RPMI8226 cell extracts using Suc-LLVY-AMC as substrate preincubated at 1 to 10 uM for 30 mins before substrate addition by fluorescence assay. It is filed as cell-free. Put shortly: as §2
A further assay concerns NCI-H358. As to the kind of experiment: Cytotoxicity against human NCI-H358 cells after 72 hrs. It is filed as functional, cell-based. Conditions: NCI-H358, 72 h. Put shortly:
(§3)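 Adherent lines, growing in log phase in DMEM or RPMI 1640 with 10% FBS, were plated at 7,000–10,000 cells/well. Compound was added 24 h later at the final concentration. Viability was measured after 72 h by CellTiter Glo luminescence or CellTiter 96 Aqueous One absorbance.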

For assay [9], the system named is RPMI-8226. Description: Inhibition of 20S proteasome trypsin-like in human RPMI8226 cell extracts using Boc-LRR-AMC as substrate preincubated at 1 to 10 uM for 30 mins before substrate addition by fluorescence assay. It is filed as cell-free. Put shortly: as §2
Assay [10] in a line: Cytotoxicity against human H23 cells after 72 hrs. It is filed as functional, cell-based. Conditions: NCI-H23, 72 h. Put shortly:
as §3

The source made the active and inactive calls. No cut-off for these calls is given here.

Proteasome Macropain subunit (Homo sapiens), sequence (P49721 whole entry): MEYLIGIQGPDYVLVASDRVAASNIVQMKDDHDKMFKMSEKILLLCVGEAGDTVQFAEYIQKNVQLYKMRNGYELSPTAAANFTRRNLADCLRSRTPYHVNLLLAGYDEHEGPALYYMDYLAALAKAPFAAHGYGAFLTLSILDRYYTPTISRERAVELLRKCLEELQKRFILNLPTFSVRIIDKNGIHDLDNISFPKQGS

A word on the IC50: it is the concentration that gives 50% inhibition. A low value points to greater potency. On to `Cc1ccc(OS(=O)(=O)c2cccc(C(F)(F)F)c2)c(-c2cc(-c3ccccc3)n(CCN[C@@H]3CCNC3)n2)c1`, for which the inhibition result (in assay [1]; in assay [4]; in the assay filed under Homo sapiens [5]; in the assay with RPMI-8226 [6]; in the assay filed under Homo sapiens [7]; with RPMI-8226 [8]) was “Active” throughout. The inhibition entry (in the assay listed under Homo sapiens [2]; in assay [3]; in the assay with RPMI-8226 [9]) was “inactive” in each case. Further, the IC50 (in the assay with NCI-H358; in assay [10]) was 7 µM throughout.
